Experimental data gathered from unrelated publications.
Target: Glycogen synthase kinase-3 beta (GSK3B, Homo sapiens, UniProt P49841)
Method: competition with immobilised ligand

| Structure (SMILES) | effect on | concentration | remaining binding |
| --- | --- | --- | --- |
| N#Cc1ccccc1CSc1nnc2c(n1)[nH]c1ccccc12 | binding | 10 µM | 100% |
| COc1ncc2cc3ccccc3nc2c1C#N | cell-free assay | 5 µM | 99% |
| C[C@@H]1CN(c2ccc3ncc(-c4ccc5[nH]nc(C6CC6)c5c4)n3n2)C[C@H](C)O1 | binding | 0.5 µM | 74% |
| C[C@H]1CCN(c2nccc(-c3cnn4ncccc34)n2)C1 | binding | 1 µM | 98% |
| CNC(=O)[C@@H]1CC[C@@H](n2c(-c3ccc4cnccc4c3)nc3ccc(C(=O)NCc4cccc(C(N)=O)c4)cc32)C1 | binding | 1 µM | 95% |
| O=C(c1ccc(Nc2ncc(Cl)c(-c3ccc(Cl)s3)n2)cc1)N1CCC(N2CCCC2)CC1 | binding | 1 µM | 60% |
| O=C(Nc1c[nH]nc1C(=O)NC1CCNCC1)c1cc(F)cc(F)c1 | binding | 1 µM | 0.5% |
| CCN1CCN(Cc2ccc(C(=O)Nc3ccc(C)c(Oc4ccc5c(c4)CC(=O)N5)c3)cc2C(F)(F)F)CC1 | binding | 1 µM | 100% |
| C[C@H](c1ccnc(Nc2nc3ccc(-c4cc(N(C)C)ncn4)cc3[nH]2)c1)N1CCN(C(=O)CC(F)(F)F)CC1 | cell-free assay | 0.1 µM | 100% |
| COC(=O)Nc1nc2ccc(C(=O)c3ccccc3)cc2[nH]1 | cell-free assay | 10 µM | 35% |
| O=C(Nc1ccc(Oc2ccc(F)cc2)cc1)N1CCc2ncccc2[C@H]1c1ccc(F)cc1 | cell-free assay | 1 µM | 100% |
| CC(C)(C)c1ccc(-c2nc(CBr)nn2-c2cccc(O)c2)cc1 | cell-free assay | 10 µM | 81% |
| c1cnn2ncc(-c3ccnc(N4CCC45COC5)n3)c2c1 | binding | 1 µM | 77% |
| Cc1nc(Cc2cccc(C(F)(F)F)c2)sc1-c1ccc(C(N)=O)nc1 | cell-free assay | 1 µM | 100% |
| Cc1cnc(Nc2ccc(C(=O)N3CCC(N4CCCC4)CC3)cc2)nc1-c1cc2ccccc2s1 | binding | 1 µM | 51% |
| CN(C)CC#Cc1ccc(OCCCc2sc(N3CCc4cccc(C(=O)Nc5nc6ccccc6s5)c4C3)nc2C(=O)O)c(F)c1 | cell-free assay | 1 µM | 93% |
| c1cncc(-c2cccc(Nc3nccc(NC4CCCCC4)n3)c2)c1 | binding | 10 µM | 89% |
| Cn1nc(C(=O)NCc2ccc(C(=O)O)cc2)cc1-c1ccc2[nH]ccc2c1 | cell-free assay | 0.1 µM | 78% |
| O=C(c1ccc(Nc2ncc(Cl)c(-c3cc4ccccc4s3)n2)cc1)N1CCC(N2CCCC2)CC1 | binding | 1 µM | 37% |
